Measurements reported in ChEMBL document CHEMBL5705905, “Pharmacological targeting of kinases MST1 and MST2 augments tissue repair and regeneration” (Sci Transl Med, 2016).
Active and inactive are the calls of the source. The calls are words filed in the database; no cut-off is given here.

What was measured:
[1] = target: Myosin light chain kinase, smooth muscle (Homo sapiens) (UniProt Q15746); test: Inhibition of MYLK (unknown origin) assessed as remaining activity at 1 uM by Kinome scan method relative to control
[2] = target: Receptor-interacting serine/threonine-protein kinase 4 (Homo sapiens, UniProt P57078); test: Binding affinity to RIPK4 (unknown origin) assessed as dissociation constant
[3] = target: Serine/threonine-protein kinase Nek7 (Homo sapiens) (UniProt Q8TDX7); test: Inhibition of NEK7 (unknown origin) assessed as remaining activity at 1 uM by Kinome scan method relative to control
[4] = tested on: Tyrosine-protein kinase ABL1 (Homo sapiens), P00519 [Y253F]; test: Inhibition of phosphorylated ABL1 Y253F mutant (unknown origin) assessed as remaining activity at 1 uM by Kinome scan method relative to control
[5] = target: Cyclin-dependent kinase-like 3 (Homo sapiens) (UniProt Q8IVW4); test: Inhibition of CDKL3 (unknown origin) assessed as remaining activity at 1 uM by Kinome scan method relative to control
In short: (§1)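 Active-site-dependent competition-binding profiling (KINOMEscan) at 1 μM against a 468-kinase panel; compound supplied from a 10 mM DMSO stock. Read-out is ctrl% = (test signal − positive control signal)/(negative control signal − positive control signal) × 100. DMSO is the negative control (100%) and a control compound the positive control (0%). Lower ctrl% means tighter binding.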

[6] = target: Dual serine/threonine and tyrosine protein kinase (Homo sapiens) (UniProt Q6XUX3); test: Inhibition of RIPK5 (unknown origin) assessed as remaining activity at 1 uM by Kinome scan method relative to control
[7] = target: Misshapen-like kinase 1 (Homo sapiens) (UniProt Q8N4C8); test: Inhibition of MINK (unknown origin) assessed as remaining activity at 1 uM by Kinome scan method relative to control
[8] = target: Serine/threonine-protein kinase 26 (Homo sapiens, UniProt Q9P289); test: Inhibition of MST4 (unknown origin) assessed as remaining activity at 1 uM by Kinome scan method relative to control
[9] = target: Serine/threonine-protein kinase Sgk2 (Homo sapiens) (UniProt Q9HBY8); test: Inhibition of SGK2 (unknown origin) assessed as remaining activity at 1 uM by Kinome scan method relative to control
[10] = target: Wee1-like protein kinase (Homo sapiens) (UniProt P30291); test: Inhibition of WEE1 (unknown origin) assessed as remaining activity at 1 uM by Kinome scan method relative to control
[11] = target: Cyclin-dependent kinase 9 (Homo sapiens) (UniProt P50750); test: Inhibition of CDK9 (unknown origin) assessed as remaining activity at 1 uM by Kinome scan method relative to control; in short: as §1
[12] = target: Mitogen-activated protein kinase kinase kinase 5 (Homo sapiens) (UniProt Q99683); test: Inhibition of ASK1 (unknown origin) assessed as remaining activity at 1 uM by Kinome scan method relative to control
In short: (§2)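 Active-site-dependent competition-binding (KINOMEscan) panel of 468 kinases, test compound at 1 μM (from a 10 mM DMSO stock). Read-out is ctrl% = (test signal − positive control signal)/(negative control signal − positive control signal) × 100. DMSO is the negative control (100%) and a control compound is the positive control (0%). Lower ctrl% means tighter binding.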

Mus musculus [13] = test: In vivo inhibition of MST1/2 in wild-type Mst1fl/fl Mst2fl/fl mouse assessed as high in CTGF mRNA level at 1 mg/kg, ip administrated daily for 7 days by RT-PCR analysis; assay type: functional, organism-based; details: Liver, time 7.0 day
[14] = tested on: Phosphatidylinositol 4,5-bisphosphate 3-kinase catalytic subunit alpha isoform (Homo sapiens), P42336 [E542K]; test: Inhibition of PIK3CA E542K mutant (unknown origin) assessed as remaining activity at 1 uM by Kinome scan method relative to control
[15] = target: Testis-specific serine/threonine-protein kinase 1 (Homo sapiens) (UniProt Q9BXA7); test: Inhibition of TSSK1B (unknown origin) assessed as remaining activity at 1 uM by Kinome scan method relative to control
[16] = target: Casein kinase II subunit alpha' (Homo sapiens) (UniProt P19784); test: Inhibition of CSNK2A2 (unknown origin) assessed as remaining activity at 1 uM by Kinome scan method relative to control; in short: as §1
[17] = target: Receptor tyrosine-protein kinase erbB-3 (Homo sapiens) (UniProt P21860); test: Inhibition of ERBB3 (unknown origin) assessed as remaining activity at 1 uM by Kinome scan method relative to control
[18] = target: Tyrosine-protein kinase Yes (Homo sapiens) (UniProt P07947); test: Inhibition of YES (unknown origin) assessed as remaining activity at 1 uM by Kinome scan method relative to control
[19] = target: Serine/threonine-protein kinase TAO3 (Homo sapiens) (UniProt Q9H2K8); test: Inhibition of TAOK3 (unknown origin) assessed as remaining activity at 1 uM by Kinome scan method relative to control
[20] = target: Calcium/calmodulin-dependent protein kinase type II subunit beta (Homo sapiens) (UniProt Q13554); test: Inhibition of CAMK2B (unknown origin) assessed as remaining activity at 1 uM by Kinome scan method relative to control; in short: as §1
[21] = target: Receptor-type tyrosine-protein kinase FLT3 (Homo sapiens) (UniProt P36888); test: Inhibition of FLT3-autoinnibited (unknown origin) assessed as remaining activity at 1 uM by Kinome scan method relative to control
[22] = target: AP2-associated protein kinase 1 (Homo sapiens) (UniProt Q2M2I8); test: Inhibition of AAK1 (unknown origin) assessed as remaining activity at 1 uM by Kinome scan method relative to control; in short: as §2
[23] = target: T1, Serine/threonine-protein kinase ULK2 (Homo sapiens, UniProt Q8IYT8); test: Binding affinity to ULK2 (unknown origin) assessed as dissociation constant
[24] = target: Interleukin-1 receptor-associated kinase 3 (Homo sapiens) (UniProt Q9Y616); test: Inhibition of IRAK3 (unknown origin) assessed as remaining activity at 1 uM by Kinome scan method relative to control
[25] = target: Tyrosine-protein kinase Fes/Fps (Homo sapiens) (UniProt P07332); test: Inhibition of FES (unknown origin) assessed as remaining activity at 1 uM by Kinome scan method relative to control
[26] = Acute toxicity in wild-type mouse assessed as cell proliferation in kidney at 3 mg/kg,ip administrated daily for 7 days by Ki67 staining; assay type: organism-based; details: in vivo, 168 h, time 7 day
In short: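 Wild-type mice received vehicle or 3 mg/kg i.p. daily for 7 days. Ki67 staining of sections from various tissues with quantification of positive cells, n = 6; means ± SD, Student's t test. Daily weights, physical activity and serum chemistry were also monitored.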

Mus musculus [27] = test: Protection against APAP induced liver injury in mouse assessed as decrease in ALT level at 1 mg/kg, ip administered at 1.5 hrs; assay type: functional, organism-based; details: Serum
[28] = target: T1, Serine/threonine-protein kinase ULK2; test: Inhibition of ULK2 (unknown origin) in presence of ATP by enzymatic assay
HepG2 = test: Inhibition of Flag-tagged MST1 D109A mutant (unknown origin) in human HepG2 cells assessed as MOB1 phosphorylation level at 0.3 to 10 uM by immunoblot analysis; assay type: cell-based; details: dose 0.3-10 µM

T1 sequence (Q8IYT8 whole entry): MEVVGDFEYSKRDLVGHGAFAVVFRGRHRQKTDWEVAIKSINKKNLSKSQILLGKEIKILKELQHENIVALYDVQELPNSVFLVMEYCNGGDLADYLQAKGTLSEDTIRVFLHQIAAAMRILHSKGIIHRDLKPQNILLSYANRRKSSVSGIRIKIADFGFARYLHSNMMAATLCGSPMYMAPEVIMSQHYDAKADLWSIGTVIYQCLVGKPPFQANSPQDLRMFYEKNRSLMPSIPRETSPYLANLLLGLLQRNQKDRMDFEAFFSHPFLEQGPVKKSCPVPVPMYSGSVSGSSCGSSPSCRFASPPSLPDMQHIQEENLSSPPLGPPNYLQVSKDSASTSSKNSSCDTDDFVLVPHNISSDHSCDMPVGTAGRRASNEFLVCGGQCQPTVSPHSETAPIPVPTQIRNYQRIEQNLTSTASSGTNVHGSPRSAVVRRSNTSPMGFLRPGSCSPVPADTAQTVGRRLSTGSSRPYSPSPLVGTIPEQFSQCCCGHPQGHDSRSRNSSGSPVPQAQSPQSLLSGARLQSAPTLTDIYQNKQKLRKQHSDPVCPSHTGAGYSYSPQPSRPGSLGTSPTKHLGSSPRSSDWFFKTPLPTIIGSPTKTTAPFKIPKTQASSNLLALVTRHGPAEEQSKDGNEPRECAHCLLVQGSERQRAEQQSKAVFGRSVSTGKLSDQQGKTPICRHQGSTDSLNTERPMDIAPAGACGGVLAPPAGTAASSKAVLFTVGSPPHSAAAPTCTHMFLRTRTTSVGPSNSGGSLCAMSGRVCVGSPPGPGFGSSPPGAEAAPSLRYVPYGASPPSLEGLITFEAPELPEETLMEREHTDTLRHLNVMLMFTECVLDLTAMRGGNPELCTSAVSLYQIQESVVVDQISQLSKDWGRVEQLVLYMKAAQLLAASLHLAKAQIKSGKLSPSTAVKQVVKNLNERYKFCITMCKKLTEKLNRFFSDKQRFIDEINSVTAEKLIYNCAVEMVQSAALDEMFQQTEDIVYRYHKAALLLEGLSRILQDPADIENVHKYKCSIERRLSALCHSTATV
Sequence of Dual serine/threonine and tyrosine protein kinase (Homo sapiens) (Q6XUX3 whole entry): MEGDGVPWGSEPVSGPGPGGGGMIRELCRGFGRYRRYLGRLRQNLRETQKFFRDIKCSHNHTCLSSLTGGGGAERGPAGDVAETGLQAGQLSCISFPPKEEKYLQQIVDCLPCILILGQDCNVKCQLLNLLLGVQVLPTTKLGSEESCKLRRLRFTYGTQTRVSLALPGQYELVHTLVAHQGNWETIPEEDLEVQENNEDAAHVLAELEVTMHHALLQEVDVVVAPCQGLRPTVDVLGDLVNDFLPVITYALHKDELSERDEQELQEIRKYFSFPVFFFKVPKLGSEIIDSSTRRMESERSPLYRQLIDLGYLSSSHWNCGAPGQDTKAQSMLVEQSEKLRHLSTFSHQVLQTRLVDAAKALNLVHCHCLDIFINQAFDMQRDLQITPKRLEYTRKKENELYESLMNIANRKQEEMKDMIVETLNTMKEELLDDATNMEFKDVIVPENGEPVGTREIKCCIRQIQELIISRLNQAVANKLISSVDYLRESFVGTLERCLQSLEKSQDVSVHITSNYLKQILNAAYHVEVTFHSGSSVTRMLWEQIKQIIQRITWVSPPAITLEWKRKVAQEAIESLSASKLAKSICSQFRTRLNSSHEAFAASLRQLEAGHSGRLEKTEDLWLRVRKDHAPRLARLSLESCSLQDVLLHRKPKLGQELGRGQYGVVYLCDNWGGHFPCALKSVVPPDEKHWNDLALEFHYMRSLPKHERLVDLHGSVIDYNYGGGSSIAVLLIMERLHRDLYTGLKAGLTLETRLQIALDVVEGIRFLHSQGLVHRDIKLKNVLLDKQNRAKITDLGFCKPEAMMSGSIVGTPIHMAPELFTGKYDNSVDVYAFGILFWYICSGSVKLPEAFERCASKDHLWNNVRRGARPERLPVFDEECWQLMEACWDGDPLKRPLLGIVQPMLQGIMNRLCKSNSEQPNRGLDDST
Sequence of Serine/threonine-protein kinase Sgk2 (Homo sapiens) (Q9HBY8 whole entry): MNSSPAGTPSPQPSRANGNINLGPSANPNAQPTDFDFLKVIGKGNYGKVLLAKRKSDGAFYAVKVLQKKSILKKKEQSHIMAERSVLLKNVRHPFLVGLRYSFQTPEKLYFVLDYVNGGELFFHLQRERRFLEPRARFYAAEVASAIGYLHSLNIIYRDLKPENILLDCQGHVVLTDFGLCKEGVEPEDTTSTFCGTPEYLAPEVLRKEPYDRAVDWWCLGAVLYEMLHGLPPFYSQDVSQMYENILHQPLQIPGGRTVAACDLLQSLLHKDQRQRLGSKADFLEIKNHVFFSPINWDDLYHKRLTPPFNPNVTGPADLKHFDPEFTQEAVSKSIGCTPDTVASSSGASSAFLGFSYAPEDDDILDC
Sequence of Receptor-interacting serine/threonine-protein kinase 4 (P57078 whole entry): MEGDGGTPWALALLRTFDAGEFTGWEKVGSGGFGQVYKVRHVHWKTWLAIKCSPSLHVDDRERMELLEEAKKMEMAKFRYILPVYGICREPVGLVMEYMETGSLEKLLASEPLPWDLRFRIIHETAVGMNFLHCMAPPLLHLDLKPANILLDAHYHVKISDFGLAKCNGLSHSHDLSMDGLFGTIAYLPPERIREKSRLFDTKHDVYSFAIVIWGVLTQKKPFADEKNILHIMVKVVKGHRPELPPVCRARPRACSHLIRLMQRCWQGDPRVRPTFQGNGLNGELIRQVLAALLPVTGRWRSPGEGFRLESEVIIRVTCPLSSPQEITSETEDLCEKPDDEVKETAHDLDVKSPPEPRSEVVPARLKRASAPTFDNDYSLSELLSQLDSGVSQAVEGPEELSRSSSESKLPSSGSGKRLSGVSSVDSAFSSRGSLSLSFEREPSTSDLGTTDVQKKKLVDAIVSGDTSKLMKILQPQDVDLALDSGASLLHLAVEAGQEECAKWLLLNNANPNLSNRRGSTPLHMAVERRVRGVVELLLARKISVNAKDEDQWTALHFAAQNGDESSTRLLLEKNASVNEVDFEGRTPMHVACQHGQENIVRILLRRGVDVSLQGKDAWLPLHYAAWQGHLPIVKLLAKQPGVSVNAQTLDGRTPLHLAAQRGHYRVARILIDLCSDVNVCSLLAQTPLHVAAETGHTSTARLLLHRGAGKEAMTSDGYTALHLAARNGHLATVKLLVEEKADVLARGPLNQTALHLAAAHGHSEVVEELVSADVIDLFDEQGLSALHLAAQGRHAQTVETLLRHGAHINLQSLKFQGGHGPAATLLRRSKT
Sequence of Tyrosine-protein kinase Yes (Homo sapiens) (P07947 2-543 limits assumed): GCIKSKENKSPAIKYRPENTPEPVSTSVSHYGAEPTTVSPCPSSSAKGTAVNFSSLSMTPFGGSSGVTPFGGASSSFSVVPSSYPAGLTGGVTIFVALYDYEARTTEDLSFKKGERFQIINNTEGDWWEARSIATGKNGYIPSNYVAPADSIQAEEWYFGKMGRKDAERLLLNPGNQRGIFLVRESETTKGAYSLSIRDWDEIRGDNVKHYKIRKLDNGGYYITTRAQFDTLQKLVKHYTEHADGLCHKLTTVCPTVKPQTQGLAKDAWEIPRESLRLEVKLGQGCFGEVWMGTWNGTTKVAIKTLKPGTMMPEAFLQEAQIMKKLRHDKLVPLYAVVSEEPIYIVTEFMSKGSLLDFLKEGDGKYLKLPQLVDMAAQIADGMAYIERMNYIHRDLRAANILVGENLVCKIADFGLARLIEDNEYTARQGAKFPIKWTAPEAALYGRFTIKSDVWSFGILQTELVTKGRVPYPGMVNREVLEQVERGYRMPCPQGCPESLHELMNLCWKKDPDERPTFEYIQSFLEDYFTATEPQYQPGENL
Sequence of Cyclin-dependent kinase 9 (Homo sapiens) (P50750 whole entry): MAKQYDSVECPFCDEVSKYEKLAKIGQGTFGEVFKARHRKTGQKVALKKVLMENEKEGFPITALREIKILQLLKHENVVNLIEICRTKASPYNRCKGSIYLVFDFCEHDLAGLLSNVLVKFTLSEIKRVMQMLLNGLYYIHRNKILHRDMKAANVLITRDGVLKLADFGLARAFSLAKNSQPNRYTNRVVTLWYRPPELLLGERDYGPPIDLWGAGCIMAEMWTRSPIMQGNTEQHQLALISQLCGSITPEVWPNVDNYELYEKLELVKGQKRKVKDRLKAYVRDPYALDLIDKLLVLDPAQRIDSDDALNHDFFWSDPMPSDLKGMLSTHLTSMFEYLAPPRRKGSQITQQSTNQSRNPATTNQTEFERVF
Sequence of Cyclin-dependent kinase-like 3 (Homo sapiens) (Q8IVW4 whole entry, looked up): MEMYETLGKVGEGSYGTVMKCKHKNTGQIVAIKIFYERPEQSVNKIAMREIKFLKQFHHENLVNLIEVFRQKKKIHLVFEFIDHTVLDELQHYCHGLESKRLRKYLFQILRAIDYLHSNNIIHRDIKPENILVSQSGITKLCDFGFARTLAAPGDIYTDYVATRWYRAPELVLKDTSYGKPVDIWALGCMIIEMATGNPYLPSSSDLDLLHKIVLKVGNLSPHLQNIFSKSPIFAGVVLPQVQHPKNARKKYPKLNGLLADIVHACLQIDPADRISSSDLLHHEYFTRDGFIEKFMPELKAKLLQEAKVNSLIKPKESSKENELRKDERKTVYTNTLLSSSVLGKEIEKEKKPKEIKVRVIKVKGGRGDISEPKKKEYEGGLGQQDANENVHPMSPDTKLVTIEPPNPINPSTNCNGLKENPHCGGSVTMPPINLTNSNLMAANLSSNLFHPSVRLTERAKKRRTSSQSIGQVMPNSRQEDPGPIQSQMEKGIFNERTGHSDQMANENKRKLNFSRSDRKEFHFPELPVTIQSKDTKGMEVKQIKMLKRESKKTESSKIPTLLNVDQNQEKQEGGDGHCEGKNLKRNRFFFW
Sequence of Serine/threonine-protein kinase Nek7 (Homo sapiens) (Q8TDX7 whole entry, looked up): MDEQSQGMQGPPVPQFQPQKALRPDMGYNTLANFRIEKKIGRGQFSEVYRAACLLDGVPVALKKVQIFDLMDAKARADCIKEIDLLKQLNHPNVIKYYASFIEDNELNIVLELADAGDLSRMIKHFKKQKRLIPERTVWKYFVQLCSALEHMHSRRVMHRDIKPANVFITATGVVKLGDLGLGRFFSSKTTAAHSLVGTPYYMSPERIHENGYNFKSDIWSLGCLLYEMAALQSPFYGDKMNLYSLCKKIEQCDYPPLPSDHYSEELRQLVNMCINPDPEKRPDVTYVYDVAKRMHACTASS

CN1C(=O)c2sccc2N(C)c2nc(Nc3ccc(S(N)(=O)=O)cc3)ncc21
Activity [1]: 100% | Kd [2]: 0.14 µM | Activity [3]: 88% | Activity [4]: 15% | Activity [5]: 91% | Activity [6]: 45% | Activity [7]: 58% | Activity [8]: 0.6% | Activity [9]: 91% | Activity [10]: 100% | Activity [11]: 84% | Activity [12]: 100% | inhibition (Mus musculus [13]): Active | Activity [14]: 48% | Activity [15]: 100% | Activity [16]: 97% | Activity [17]: 98% | Activity [18]: 100% | Activity [19]: 4.5% | Activity [20]: 73% | Activity [21]: 100% | Activity [22]: 100% | Kd [23]: 0.035 µM | Activity [24]: 100% | Activity [25]: 39% | Activity [26]: Non-Toxic | Activity (Mus musculus [27]): Active | IC50 [28]: 0.0415 µM | inhibition (HepG2): Active
